From publication PMC6510378 (Clinical and Translational Science, 2019)

Key:
[1] = SAD study plasma PK, single oral dose, healthy young subjects; type: in vivo, human; conditions: for Cmax / Tmax / AUC(0-inf) / half-life: human, plasma, po; for AUC(0-inf): AUCinf; for half-life: t½
How it was run: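 Healthy adults aged 18–55, randomized 6 active : 2 placebo per cohort, received a single fasted oral dose (1–60 mg) with 240 mL water. Serial blood was drawn predose to 72 h, plus 96 and 120 h in the 6, 30 and 60 mg cohorts. Plasma drug was measured by validated HPLC-MS/MS, with below-limit values set to zero. Dose proportionality used a power model on log-transformed dose.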

MAD study part 2 = type: in vivo, human
How it was run: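 Healthy young non-Japanese adults, open-label oral dosing. 0.7 or 2 mg was given as a single dose on day 1, then after a 6-day washout once daily. 0.4 mg was given once daily on days 1–14. 0.2 mg followed a 3 mg loading dose on day 1, days 2–14. PK doses were given fasted 10 h, with no food for 4 h. Plasma drug was measured by validated HPLC-MS/MS, with below-limit values set to zero. AUClast was reported where AUCinf was not calculable.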

11β‐HSD1 = 11β‐HSD1 (Homo sapiens, UniProt P28845); experiment: Urine 11β-HSD1 activity; type: in vivo
Sequence of 11β‐HSD1 (P28845 whole entry): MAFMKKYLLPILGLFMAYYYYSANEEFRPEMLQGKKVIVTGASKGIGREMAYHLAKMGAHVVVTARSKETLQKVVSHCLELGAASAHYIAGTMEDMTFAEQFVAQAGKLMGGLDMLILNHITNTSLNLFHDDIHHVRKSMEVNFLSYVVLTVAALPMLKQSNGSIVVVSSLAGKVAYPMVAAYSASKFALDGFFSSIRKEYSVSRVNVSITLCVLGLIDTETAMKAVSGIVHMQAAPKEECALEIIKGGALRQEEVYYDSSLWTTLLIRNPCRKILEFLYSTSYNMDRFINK
How it was run: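 Hepatic 11β-HSD1 activity was taken as the urinary ratio of (5α + 5β)-tetrahydrocortisol to tetrahydrocortisone. In the single-dose study, urine was collected predose to 72 h. In the high-dose multiple-dose part, cumulative amounts excreted were measured on days 1 and 18. In the low-dose part, first morning void samples were used, with baseline on day –1 and follow-up through days 16–21 and day 28.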

4-week toxicology = type: in vivo; conditions: 4-week toxicology data, most sensitive species (rat)
human 11β‐HSD1 = conditions: competitive binding; ref Internal study reports 3662‐PH‐0001 and 3662‐PH‐0001‐0004; cited from earlier work
[2] = 3 mg, Median, single oral dose 3 mg, n=6
[3] = 3 mg, Min–max, single oral dose 3 mg, n=6
[4] = 6 mg, Mean (SD), single oral dose 6 mg, n=6
[5] = 6 mg, Median, single oral dose 6 mg, n=6
[6] = 6 mg, Min–max, single oral dose 6 mg, n=6
[7] = 10 mg, Mean (SD), single oral dose 10 mg, n=3
[8] = 10 mg, Median, single oral dose 10 mg, n=3
[9] = 10 mg, Min–max, single oral dose 10 mg, n=3
[10] = 10 mg, Median, single oral dose 10 mg, n=6
[11] = 10 mg, Min–max, single oral dose 10 mg, n=6
[12] = 30 mg, Mean (SD), single oral dose 30 mg, n=6
[13] = 30 mg, Median, single oral dose 30 mg, n=6
[14] = 30 mg, Min–max, single oral dose 30 mg, n=6
[15] = 60 mg, Mean (SD), single oral dose 60 mg, n=6
[16] = 60 mg, Median, single oral dose 60 mg, n=6
[17] = 60 mg, Min–max, single oral dose 60 mg, n=6
[18] = MAD part 2, day 1 single dose 0.7 mg, young non-Japanese, n=6
[19] = MAD part 2, day 1 single dose 2 mg, young non-Japanese, n=2
[20] = MAD part 2, last day of q.d. 14 days 0.4 mg, young non-Japanese, n=2
[21] = MAD part 2, last day of q.d. 14 days 0.4 mg, young non-Japanese, n=4
[22] = MAD part 2, last day of q.d. 14 days 0.7 mg, young non-Japanese, n=1
[23] = MAD part 2, last day of q.d. 14 days 0.7 mg, young non-Japanese, n=6
[24] = MAD part 2, last day of q.d. 14 days 2 mg, young non-Japanese, n=4
[25] = MAD part 2, last day of q.d. 14 days 2 mg, young non-Japanese, n=5

## Cn1c(-c2ccc(C(N)=O)cc2F)nnc1C(C)(C)Oc1c(F)cc(Cl)cc1F [ASP3662]
[1]; 1 mg, Mean (SD), single oral dose 1 mg, n=6
  Cmax: 0.0433 ng/mL
[1]; 1 mg, Min–max, single oral dose 1 mg, n=6
  Cmax: < 0.14 ng/mL
[1]; 1 mg, Median, single oral dose 1 mg, n=2
  Tmax: 0.75 h
[1]; 1 mg, Min–max, single oral dose 1 mg, n=2
  Tmax: 0.5 to 1 h
[1]; 3 mg, Mean (SD), single oral dose 3 mg, n=6
  Cmax: 3.54 ng/mL
[1]; [2]
  Cmax: 1.6 ng/mL
  Tmax: 2.5 h
[1]; [3]
  Cmax: 0.38 to 9.24 ng/mL
  Tmax: 1 to 4.02 h
[1]; [4]
  AUC(0-inf): 405 ng·h/mL
  Cmax: 28 ng/mL
  half-life: 37.7 h
[1]; [5]
  AUC(0-inf): 410 ng·h/mL
  Cmax: 30.5 ng/mL
  Tmax: 1.75 h
  half-life: 37.9 h
[1]; [6]
  AUC(0-inf): 169 to 660 ng·h/mL
  Cmax: 10.8 to 43.7 ng/mL
  Tmax: 1 to 4 h
  half-life: 28.5 to 46.3 h
[1]; [7]
  AUC(0-inf): 858 ng·h/mL
  half-life: 19.5 h
[1]; [8]
  AUC(0-inf): 953 ng·h/mL
  half-life: 21.9 h
[1]; [9]
  AUC(0-inf): 620 to 1000 ng·h/mL
  half-life: 13.7 to 23 h
[1]; 10 mg, Mean (SD), single oral dose 10 mg, n=6
  Cmax: 64 ng/mL
[1]; [10]
  Cmax: 60.9 ng/mL
  Tmax: 1.75 h
[1]; [11]
  Cmax: 49 to 93.6 ng/mL
  Tmax: 1 to 6 h
[1]; [12]
  AUC(0-inf): 3620 ng·h/mL
  Cmax: 258 ng/mL
  half-life: 17.6 h
[1]; [13]
  AUC(0-inf): 3370 ng·h/mL
  Cmax: 239 ng/mL
  Tmax: 3.5 h
  half-life: 17.4 h
[1]; [14]
  AUC(0-inf): 1630 to 6770 ng·h/mL
  Cmax: 151 to 386 ng/mL
  Tmax: 1.5 to 4 h
  half-life: 14.5 to 20.2 h
[1]; [15]
  AUC(0-inf): 8190 ng·h/mL
  Cmax: 595 ng/mL
  half-life: 14.8 h
[1]; [16]
  AUC(0-inf): 8460 ng·h/mL
  Cmax: 566 ng/mL
  Tmax: 3.5 h
  half-life: 14.6 h
[1]; [17]
  AUC(0-inf): 5440 to 12500 ng·h/mL
  Cmax: 439 to 865 ng/mL
  Tmax: 2 to 4 h
  half-life: 13.1 to 17.3 h
[1]; single oral dose 6 mg, n=6
  CL/F, Mean (SD): 18.38 (9.909) L/hour
  CL/F, Median: 15.62 L/h
  CL/F, Min–max: 9.09 to 35.4 L/h
[1]; single oral dose 10 mg, n=3
  CL/F, Mean (SD): 12.20 (3.403) L/hour
  CL/F, Median: 10.49 L/h
  CL/F, Min–max: 9.99 to 16.1 L/h
[1]; single oral dose 30 mg, n=6
  CL/F, Mean (SD): 10.05 (4.856) L/hour
  CL/F, Median: 9.012 L/h
  CL/F, Min–max: 4.43 to 18.4 L/h
[1]; single oral dose 60 mg, n=6
  CL/F, Mean (SD): 7.933 (2.407) L/hour
  CL/F, Median: 7.091 L/h
  CL/F, Min–max: 4.81 to 11.0 L/h
MAD study part 2; 0.2 and 0.4 mg, despite 3‐mg loading dose in 0.2‐mg group
  steady state after 14 days of q.d. dosing: not fully reached
MAD study part 2; [18]
  AUCinf (AUClast values presented, footnote a), Mean (SD): 0.2437 (0.4421) ng·hour/mL
  AUCinf (AUClast values presented, footnote a), Median: 0.01242 ng·h/mL
  AUCinf (AUClast values presented, footnote a), Min–max: 0 to 1.11 ng·h/mL
MAD study part 2; [19]
  CL/F, Mean (SD): 42.21 (6.917) L/hour
  CL/F, Median: 42.21 L/h
  CL/F, Min–max: 37.3 to 47.1 L/h
  VzF, Mean (SD): 5,472 (1,378) L
  VzF, Median: 5,472 L
MAD study part 2; [20]
  VzF, Mean (SD): 2,516 (45.89) L
  VzF, Median: 2,516 L
  VzF, Min–max: 2,484–2,549 L
MAD study part 2; [21]
  CL/F, Mean (SD): 10.83 (0.7639) L/hour
  CL/F, Median: 10.83 L/h
  CL/F, Min–max: 9.90 to 11.8 L/h
  Ctrough, Mean (SD): 1.072 (0.1719) ng/mL
  Ctrough, Median: 1.053 ng/mL
  Ctrough, Min–max: 0.918 to 1.26 ng/mL
MAD study part 2; [22]
  VzF, Mean (SD): 3,677 (NC) L
  VzF, Median: 3,677 L
  VzF, Min–max: 3,677–3,677 L
MAD study part 2; [23]
  CL/F, Mean (SD): 11.44 (2.349) L/hour
  CL/F, Median: 11.34 L/h
  CL/F, Min–max: 7.45 to 14.2 L/h
  Ctrough, Mean (SD): 1.389 (0.3190) ng/mL
  Ctrough, Median: 1.234 ng/mL
  Ctrough, Min–max: 1.10 to 1.83 ng/mL
MAD study part 2; [24]
  VzF, Mean (SD): 1,231 (547.6) L
  VzF, Median: 1,165 L
  VzF, Min–max: 715–1,880 L
MAD study part 2; [25]
  CL/F, Mean (SD): 9.41 (1.208) L/hour
  CL/F, Median: 9.139 L/h
  CL/F, Min–max: 8.23 to 11.4 L/h
  Ctrough, Mean (SD): 3.493 (1.166) ng/mL
  Ctrough, Median: 3.437 ng/mL
  Ctrough, Min–max: 1.80 to 5.03 ng/mL
11β‐HSD1; 16 days after discontinuation of multiple doses, even lowest dose 0.2 mg
  return of 11β‐HSD1 activity to baseline: incomplete
11β‐HSD1; clinical PD data referred to in the dose rationale
  dose achieving full inhibition of peripheral 11β‐HSD1: 3 mg
11β‐HSD1; multiple daily doses
  dose achieving full inhibition of 11β‐HSD1: ≥ 2 mg
11β‐HSD1; nadir at doses of 2 mg and above
  11β‐HSD1 activity ratio at maximal inhibition: ~ 0.1 ratio
4-week toxicology
  maximum recommended starting dose derived from the no observed adverse effect level: 10 mg
Human 11β‐HSD1
  Ki: 5.3 nM
